In ChEMBL document CHEMBL3872252, “New bithiazolyl hydrazones: Novel synthesis, characterization and antitubercular evaluation” (Bioorg Med Chem Lett, 2017):
≈ marks a conversion by molar mass, not a printed value.

What was measured:
[1] = Antitubercular activity against Mycobacterium tuberculosis H37Ra ATCC 25177 dormant stage infected in human THP1 cells measured on day 12 by nitrate reductase assay; format: functional, THP-1; conditions: ATCC 25177, 288 h
[2] = Antitubercular activity against Mycobacterium tuberculosis H37Ra ATCC 25177 active stage infected in human THP1 cells measured on day 8 by nitrate reductase assay; format: functional, THP-1; conditions: ATCC 25177, 192 h
[3] = Antitubercular activity against Mycobacterium tuberculosis H37Ra ATCC 25177 active stage measured on day 8 by XTT reduction menadione based two-fold dilution assay; format: functional; conditions: ATCC 25177, 192 h
Summary of the method: (§1)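 M. tuberculosis H37Ra ATCC 25177 was exposed to 0.7–100 μg/mL in two-fold steps (0.7, 1.5, 3.1 … 100). Active stage was read after 8 days and dormant stage after 12 days of incubation. Inhibition was read by XTT reduction menadione assay (XRMA), absorbance 470 nm. MIC90 is the concentration giving ≥90% inhibition (µg/mL).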

[4] = Antitubercular activity against Mycobacterium tuberculosis H37Ra ATCC 25177 dormant stage measured on day 12 by XTT reduction menadione based two-fold dilution assay; format: functional; conditions: ATCC 25177, 288 h; summary of the method: as §1
[5] = Antitubercular activity against Mycobacterium bovis BCG ATCC 35743 active stage measured on day 8 by nitrate reductase based two-fold dilution assay; format: functional, Mycobacterium bovis BCG str. ATCC 35743; conditions: Mycobacterium tuberculosis variant bovis BCG, ATCC 35743, 192 h
[6] = Antitubercular activity against Mycobacterium bovis BCG ATCC 35743 dormant stage measured on day 12 by nitrate reductase based two-fold dilution assay; format: functional, Mycobacterium bovis BCG str. ATCC 35743; conditions: Mycobacterium tuberculosis variant bovis BCG, ATCC 35743, 288 h
[7] = Cytotoxicity against human THP1 cells by MTT assay; format: toxicity, cell-based, THP-1
[8] = Cytotoxicity against human MCF7 cells by MTT assay; format: toxicity, cell-based
[9] = Cytotoxicity against human HCT116 cells by MTT assay; format: toxicity, cell-based, HCT-116
[10] = Selectivity index, ratio of GI50 for human HCT116 cells to MIC90 for Mycobacterium tuberculosis H37Ra ATCC 25177 active stage; format: toxicity, cell-based, HCT-116; conditions: read-out: Selectivity Index
Summary of the method: (§2)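 Cytotoxicity was measured on human MCF-7, HCT116 and THP-1 cells by MTT assay, with paclitaxel as reference. GI50 is the concentration inhibiting 50% of cell growth. The selectivity index is GI50 for the given cell line divided by MIC90 for the given mycobacterial strain and stage.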

[11] = Selectivity index, ratio of GI50 for human HCT116 cells to MIC90 for Mycobacterium tuberculosis H37Ra ATCC 25177 dormant stage; format: toxicity, cell-based, HCT-116; conditions: read-out: Selectivity Index
Summary of the method: (§3)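 Cytotoxicity was measured on human MCF-7, HCT116 and THP-1 cells by MTT assay, with paclitaxel as reference. The selectivity index is GI50 for the given cell line divided by MIC90 for the given mycobacterial strain and stage.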

[12] = Selectivity index, ratio of GI50 for human HCT116 cells to MIC90 for Mycobacterium bovis BCG ATCC 35743 active stage; format: toxicity, cell-based, HCT-116; conditions: read-out: Selectivity Index; summary of the method: as §2
[13] = Selectivity index, ratio of GI50 for human HCT116 cells to MIC90 for Mycobacterium bovis BCG ATCC 35743 dormant stage; format: toxicity, cell-based, HCT-116; conditions: read-out: Selectivity Index; summary of the method: as §3
[14] = Selectivity index, ratio of GI50 for human THP1 cells to MIC90 for Mycobacterium tuberculosis H37Ra ATCC 25177 dormant stage; format: toxicity, cell-based, THP-1; conditions: read-out: Selectivity Index; summary of the method: as §3
Escherichia coli [15] = assay: Antibacterial activity against Escherichia coli; format: functional
Pseudomonas aeruginosa [16] = assay: Antibacterial activity against Pseudomonas aeruginosa; format: functional
Staphylococcus aureus [17] = assay: Antibacterial activity against Staphylococcus aureus; format: functional
Bacillus subtilis [18] = assay: Antibacterial activity against Bacillus subtilis; format: functional
Escherichia coli [19] = assay: Growth inhibition of Escherichia coli at 30 ug/ml; format: functional; conditions: read-out: GI
Escherichia coli [20] = assay: Growth inhibition of Escherichia coli at 10 ug/ml; format: functional; conditions: read-out: GI
Escherichia coli [21] = assay: Growth inhibition of Escherichia coli at 3 ug/ml; format: functional; conditions: read-out: GI
Summary of the method: (§4)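 Screened against Gram-negative E. coli and P. aeruginosa and Gram-positive S. aureus and B. subtilis. Compound was tested at 3 µg/ml, and the read-out is percent growth inhibition.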

Pseudomonas aeruginosa [22] = assay: Growth inhibition of Pseudomonas aeruginosa at 30 ug/ml; format: functional; conditions: read-out: GI
Pseudomonas aeruginosa [23] = assay: Growth inhibition of Pseudomonas aeruginosa at 10 ug/ml; format: functional; conditions: read-out: GI
Pseudomonas aeruginosa [24] = assay: Growth inhibition of Pseudomonas aeruginosa at 3 ug/ml; format: functional; conditions: read-out: GI; summary of the method: as §4
Staphylococcus aureus [25] = assay: Growth inhibition of Staphylococcus aureus at 30 ug/ml; format: functional; conditions: read-out: GI
Staphylococcus aureus [26] = assay: Growth inhibition of Staphylococcus aureus at 10 ug/ml; format: functional; conditions: read-out: GI
Staphylococcus aureus [27] = assay: Growth inhibition of Staphylococcus aureus at 3 ug/ml; format: functional; conditions: read-out: GI; summary of the method: as §4
Bacillus subtilis [28] = assay: Growth inhibition of Bacillus subtilis at 30 ug/ml; format: functional; conditions: read-out: GI
Bacillus subtilis [29] = assay: Growth inhibition of Bacillus subtilis at 10 ug/ml; format: functional; conditions: read-out: GI
Bacillus subtilis [30] = assay: Growth inhibition of Bacillus subtilis at 3 ug/ml; format: functional; conditions: read-out: GI; summary of the method: as §4

C/C(=N\Nc1nc(-c2ccc(Br)cc2)cs1)c1sc(-c2ccccc2)nc1C
MIC90 [1]: > 100 mg/L | MIC90 [2]: > 100 mg/L | IC50 [3]: 0.18 mg/L (≈ 0.383 µM) | MIC90 [3]: > 100 mg/L | IC50 [4]: 0.14 mg/L (≈ 0.298 µM) | MIC90 [4]: 57.7 mg/L (≈ 123 µM) | IC50 [5]: > 100 mg/L | MIC90 [5]: > 100 mg/L | IC50 [6]: > 100 mg/L | MIC90 [6]: > 100 mg/L | GI50 ([7]; THP1 cells): 48.9 mg/L (≈ 104 µM) | GI90 ([7]; thp-1): > 100 mg/L | GI50 ([8]; MCF7 cells): 26.3 mg/L (≈ 56.1 µM) | GI90 ([8]; mcf7): > 100 mg/L | GI50 ([9]; HCT116 cells): 55.6 mg/L (≈ 118 µM) | GI90 ([9]; hct-116): > 100 mg/L | selectivity ratio [10]: 1 | selectivity ratio [11]: 1 | selectivity ratio [12]: 1 | selectivity ratio [13]: 1 | selectivity ratio [14]: 1 | IC50 (Escherichia coli [15]): 0.475 mg/L (≈ 1.01 µM) | MIC (Escherichia coli [15]): 1.14 mg/L (≈ 2.43 µM) | IC50 (Pseudomonas aeruginosa [16]): 0.416 mg/L (≈ 0.886 µM) | MIC (Pseudomonas aeruginosa [16]): 1.05 mg/L (≈ 2.24 µM) | IC50 (Staphylococcus aureus [17]): 0.453 mg/L (≈ 0.965 µM) | MIC (Staphylococcus aureus [17]): 1.84 mg/L (≈ 3.92 µM) | IC50 (Bacillus subtilis [18]): 0.526 mg/L (≈ 1.12 µM) | MIC (Bacillus subtilis [18]): 1.95 mg/L (≈ 4.15 µM) | inhibition of growth at 30 µg/mL (Escherichia coli [19]): 96.7% | inhibition of growth at 10 µg/mL (Escherichia coli [20]): 94.4% | inhibition of growth at 3 µg/mL (Escherichia coli [21]): 93% | inhibition of growth at 30 µg/mL (Pseudomonas aeruginosa [22]): 98.4% | inhibition of growth at 10 µg/mL (Pseudomonas aeruginosa [23]): 95.8% | inhibition of growth at 3 µg/mL (Pseudomonas aeruginosa [24]): 94.3% | inhibition of growth at 30 µg/mL (Staphylococcus aureus [25]): 96.8% | inhibition of growth at 10 µg/mL (Staphylococcus aureus [26]): 94.3% | inhibition of growth at 3 µg/mL (Staphylococcus aureus [27]): 92.8% | inhibition of growth at 30 µg/mL (Bacillus subtilis [28]): 96.5% | inhibition of growth at 10 µg/mL (Bacillus subtilis [29]): 93.8% | inhibition of growth at 3 µg/mL (Bacillus subtilis [30]): 92.3%

CC1(C)S[C@@H]2[C@H](NC(=O)[C@H](N)c3ccccc3)C(=O)N2[C@H]1C(=O)O [AMPICILLIN]
MIC (Escherichia coli [15]): 1.46 mg/L (≈ 4.18 µM) | MIC (Pseudomonas aeruginosa [16]): 4.36 mg/L (≈ 12.5 µM) | MIC (Staphylococcus aureus [17]): 1 mg/L (≈ 2.86 µM) | MIC (Bacillus subtilis [18]): 10.3 mg/L (≈ 29.5 µM)

NC[C@H]1O[C@H](O[C@H]2[C@H](O)[C@@H](O[C@H]3O[C@H](CO)[C@@H](O)[C@H](N)[C@H]3O)[C@H](N)C[C@@H]2N)[C@H](O)[C@@H](O)[C@@H]1O [KANAMYCIN]
MIC (Escherichia coli [15]): 1.62 mg/L (≈ 3.34 µM) | MIC (Pseudomonas aeruginosa [16]): 0.49 mg/L (≈ 1.01 µM) | MIC (Staphylococcus aureus [17]): > 30 mg/L | MIC (Bacillus subtilis [18]): 1.35 mg/L (≈ 2.79 µM)
